Reference: ChEMBL document CHEMBL5108089, “Structure-based discovery of potent inhibitors of Axl: design, synthesis, and biological evaluation” (RSC Med Chem, 2022)

What was measured:
[1] = Half-life in Sprague-Dawley rat at 5 mg/kg, po measured upto 24 hrs by LC-MS/MS analysis; assay type: ADME, organism-based; conditions: in vivo
[2] = Half-life in Sprague-Dawley rat at 1 mg/kg, iv measured upto 24 hrs by LC-MS/MS analysis; assay type: ADME, organism-based; conditions: in vivo
[3] = Metabolic stability in human liver microsomes assessed as half-life preincubated for 10 mins followed by NADPH addition and measured upto 60 mins by LC-MS/MS analysis; assay type: ADME, Microsome; conditions: time < 70 min
[4] = Metabolic stability in rat liver microsomes assessed as intrinsic clearance preincubated for 10 mins followed by NADPH addition and measured upto 60 mins by LC-MS/MS analysis; assay type: ADME, Microsome; conditions: time < 70 min, read-out: CLH
[5] = Cmax in Sprague-Dawley rat at 1 mg/kg, iv measured upto 24 hrs by LC-MS/MS analysis; assay type: ADME, organism-based; design: time < 24 hrs, dose 1 mg/kg, route iv; conditions: in vivo
[6] = Metabolic stability in rat liver microsomes assessed as half-life preincubated for 10 mins followed by NADPH addition and measured upto 60 mins by LC-MS/MS analysis; assay type: ADME, Microsome; conditions: time < 70 min
[7] = Oral bioavailability in Sprague-Dawley rat at 5 mg/kg measured upto 24 hrs by LC-MS/MS analysis; assay type: ADME, organism-based; conditions: in vivo
[8] = Metabolic stability in human liver microsomes assessed as intrinsic clearance preincubated for 10 mins followed by NADPH addition and measured upto 60 mins by LC-MS/MS analysis; assay type: ADME, Microsome; conditions: time < 70 min, read-out: CLH
[9] = Intrinsic clearance in rat; assay type: ADME
[10] = Cmax in Sprague-Dawley rat at 5 mg/kg, po measured upto 24 hrs by LC-MS/MS analysis; assay type: ADME, organism-based; design: dose 5 mg/kg, time < 24 hrs, route po; conditions: in vivo
[11] = Intrinsic clearance in human; assay type: ADME
[12] = AUC (0 to last) in Sprague-Dawley rat at 1 mg/kg, iv measured upto 24 hrs by LC-MS/MS analysis; assay type: ADME, organism-based; design: dose 1 mg/kg, time < 24 hrs, route iv; conditions: in vivo
[13] = Clearance in Sprague-Dawley rat at 1 mg/kg, iv measured upto 24 hrs by LC-MS/MS analysis; assay type: ADME, organism-based; conditions: in vivo
[14] = AUC (0 to last) in Sprague-Dawley rat at 5 mg/kg, po measured upto 24 hrs by LC-MS/MS analysis; assay type: ADME, organism-based; design: dose 5 mg/kg, time < 24 hrs, route po; conditions: in vivo
[15] = biological target: T1, Tyrosine-protein kinase receptor UFO (Homo sapiens, UniProt P30530); experiment: Inhibition of human Axl using KKSRGDYMTMQIG as substrate incubated for 40 mins in the presence of [gamma33P]ATP by scintillation counting analysis
T1 sequence (P30530 whole entry): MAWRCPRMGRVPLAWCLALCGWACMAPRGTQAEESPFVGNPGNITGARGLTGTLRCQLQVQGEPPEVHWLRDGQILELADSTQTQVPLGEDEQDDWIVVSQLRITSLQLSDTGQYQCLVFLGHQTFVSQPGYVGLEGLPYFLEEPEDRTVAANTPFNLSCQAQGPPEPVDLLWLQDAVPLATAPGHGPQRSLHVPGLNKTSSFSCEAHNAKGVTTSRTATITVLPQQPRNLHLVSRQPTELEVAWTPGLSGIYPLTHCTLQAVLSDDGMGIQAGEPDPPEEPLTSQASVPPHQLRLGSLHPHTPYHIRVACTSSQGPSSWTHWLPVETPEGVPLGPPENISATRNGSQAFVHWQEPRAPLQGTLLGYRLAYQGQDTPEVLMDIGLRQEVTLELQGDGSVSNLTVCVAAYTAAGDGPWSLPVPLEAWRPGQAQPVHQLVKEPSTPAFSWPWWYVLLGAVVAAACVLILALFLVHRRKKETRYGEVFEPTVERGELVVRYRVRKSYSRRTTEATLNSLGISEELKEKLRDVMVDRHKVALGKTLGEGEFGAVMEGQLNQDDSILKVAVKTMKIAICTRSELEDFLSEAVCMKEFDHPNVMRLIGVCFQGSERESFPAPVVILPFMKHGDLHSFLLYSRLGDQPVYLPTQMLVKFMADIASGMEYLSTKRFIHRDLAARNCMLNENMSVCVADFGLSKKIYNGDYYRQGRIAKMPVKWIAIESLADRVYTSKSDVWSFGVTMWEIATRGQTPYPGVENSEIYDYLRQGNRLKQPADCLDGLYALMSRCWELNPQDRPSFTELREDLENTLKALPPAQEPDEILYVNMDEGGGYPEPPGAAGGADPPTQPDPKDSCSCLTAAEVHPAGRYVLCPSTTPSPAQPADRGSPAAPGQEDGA

[16] = biological target: ALK tyrosine kinase receptor (Homo sapiens, UniProt Q9UM73); experiment: Inhibition of human ALK using KKKSPGEYVNIEFG as substrate incubated for 40 mins in the presence of [gamma33P]ATP by scintillation counting analysis
Sequence of ALK tyrosine kinase receptor (Q9UM73 whole entry): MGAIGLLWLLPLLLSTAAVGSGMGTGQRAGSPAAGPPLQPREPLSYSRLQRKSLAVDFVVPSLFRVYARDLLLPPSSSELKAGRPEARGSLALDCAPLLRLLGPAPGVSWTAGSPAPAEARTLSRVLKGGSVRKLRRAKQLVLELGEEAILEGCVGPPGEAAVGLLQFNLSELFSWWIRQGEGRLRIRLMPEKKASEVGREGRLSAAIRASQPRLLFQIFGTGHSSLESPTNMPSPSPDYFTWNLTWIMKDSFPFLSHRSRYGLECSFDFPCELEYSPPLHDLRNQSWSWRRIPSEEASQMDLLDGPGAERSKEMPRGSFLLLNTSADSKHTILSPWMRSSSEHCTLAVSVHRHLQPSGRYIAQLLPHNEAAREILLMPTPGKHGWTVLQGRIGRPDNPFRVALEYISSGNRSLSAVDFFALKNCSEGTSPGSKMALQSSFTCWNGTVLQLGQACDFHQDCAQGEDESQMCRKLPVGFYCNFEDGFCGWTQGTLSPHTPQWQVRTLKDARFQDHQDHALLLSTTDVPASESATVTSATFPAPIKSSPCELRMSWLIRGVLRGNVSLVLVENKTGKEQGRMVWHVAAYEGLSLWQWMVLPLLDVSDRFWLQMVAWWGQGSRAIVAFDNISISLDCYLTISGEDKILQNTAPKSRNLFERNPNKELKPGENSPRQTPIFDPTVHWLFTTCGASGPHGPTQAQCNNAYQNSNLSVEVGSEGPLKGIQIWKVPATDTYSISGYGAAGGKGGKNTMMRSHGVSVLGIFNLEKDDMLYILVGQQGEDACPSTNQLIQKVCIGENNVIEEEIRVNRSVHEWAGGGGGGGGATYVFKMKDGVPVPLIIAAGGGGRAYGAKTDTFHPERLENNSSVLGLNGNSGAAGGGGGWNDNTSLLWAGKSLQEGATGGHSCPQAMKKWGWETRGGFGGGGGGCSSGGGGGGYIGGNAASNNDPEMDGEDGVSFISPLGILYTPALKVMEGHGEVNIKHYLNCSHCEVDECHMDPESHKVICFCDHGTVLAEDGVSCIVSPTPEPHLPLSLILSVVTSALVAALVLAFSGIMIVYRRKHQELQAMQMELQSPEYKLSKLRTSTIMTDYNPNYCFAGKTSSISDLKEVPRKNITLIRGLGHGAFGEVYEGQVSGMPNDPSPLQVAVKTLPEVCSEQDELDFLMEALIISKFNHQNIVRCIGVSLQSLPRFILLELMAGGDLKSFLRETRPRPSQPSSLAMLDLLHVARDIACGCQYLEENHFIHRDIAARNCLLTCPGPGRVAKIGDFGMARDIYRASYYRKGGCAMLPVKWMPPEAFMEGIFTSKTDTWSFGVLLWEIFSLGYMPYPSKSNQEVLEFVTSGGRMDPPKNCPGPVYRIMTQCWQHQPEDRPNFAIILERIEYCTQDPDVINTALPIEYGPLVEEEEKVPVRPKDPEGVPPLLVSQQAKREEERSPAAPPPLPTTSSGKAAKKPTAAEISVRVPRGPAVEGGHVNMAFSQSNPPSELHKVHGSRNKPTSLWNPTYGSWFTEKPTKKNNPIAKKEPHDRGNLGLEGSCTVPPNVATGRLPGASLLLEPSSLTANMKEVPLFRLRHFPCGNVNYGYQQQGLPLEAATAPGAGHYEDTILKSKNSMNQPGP
Method in brief: (§1)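 Human kinase, radiometric: incubated in 8 mM MOPS pH 7.0, 0.2 mM EDTA, 10 mM magnesium acetate with [γ-33P]-ATP; started by Mg/ATP mix, 40 min at room temperature, stopped with phosphoric acid to 0.5%. Spotted on P30 filtermat, washed 4×4 min in 0.425% phosphoric acid and once in methanol, dried, scintillation counted.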

Aurora kinase B = Aurora kinase B (Homo sapiens, UniProt Q96GD4); experiment: Inhibition of human Aurora B using AKRRRLSSLRA as substrate incubated for 40 mins in the presence of [gamma33P]ATP by scintillation counting analysis; method in brief: as §1
Sequence of Aurora kinase B (Q96GD4 whole entry): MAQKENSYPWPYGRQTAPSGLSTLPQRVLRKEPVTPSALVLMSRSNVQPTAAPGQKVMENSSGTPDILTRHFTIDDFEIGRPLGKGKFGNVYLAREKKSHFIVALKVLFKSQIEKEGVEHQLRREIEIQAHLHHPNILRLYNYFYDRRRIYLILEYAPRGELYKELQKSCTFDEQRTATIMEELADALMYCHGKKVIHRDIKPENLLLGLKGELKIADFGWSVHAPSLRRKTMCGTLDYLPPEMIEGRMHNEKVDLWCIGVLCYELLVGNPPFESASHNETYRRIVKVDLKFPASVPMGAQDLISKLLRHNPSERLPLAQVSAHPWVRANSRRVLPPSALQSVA

[17] = biological target: Tyrosine-protein kinase JAK2 (Homo sapiens, UniProt O60674); experiment: Inhibition of human JAK2 using KTFCGTPEYLAPEVRREPRILSEEEQEMFRDFDYIADWC as substrate incubated for 40 mins in the presence of [gamma33P]ATP by scintillation counting analysis; method in brief: as §1
Sequence of Tyrosine-protein kinase JAK2 (O60674 whole entry): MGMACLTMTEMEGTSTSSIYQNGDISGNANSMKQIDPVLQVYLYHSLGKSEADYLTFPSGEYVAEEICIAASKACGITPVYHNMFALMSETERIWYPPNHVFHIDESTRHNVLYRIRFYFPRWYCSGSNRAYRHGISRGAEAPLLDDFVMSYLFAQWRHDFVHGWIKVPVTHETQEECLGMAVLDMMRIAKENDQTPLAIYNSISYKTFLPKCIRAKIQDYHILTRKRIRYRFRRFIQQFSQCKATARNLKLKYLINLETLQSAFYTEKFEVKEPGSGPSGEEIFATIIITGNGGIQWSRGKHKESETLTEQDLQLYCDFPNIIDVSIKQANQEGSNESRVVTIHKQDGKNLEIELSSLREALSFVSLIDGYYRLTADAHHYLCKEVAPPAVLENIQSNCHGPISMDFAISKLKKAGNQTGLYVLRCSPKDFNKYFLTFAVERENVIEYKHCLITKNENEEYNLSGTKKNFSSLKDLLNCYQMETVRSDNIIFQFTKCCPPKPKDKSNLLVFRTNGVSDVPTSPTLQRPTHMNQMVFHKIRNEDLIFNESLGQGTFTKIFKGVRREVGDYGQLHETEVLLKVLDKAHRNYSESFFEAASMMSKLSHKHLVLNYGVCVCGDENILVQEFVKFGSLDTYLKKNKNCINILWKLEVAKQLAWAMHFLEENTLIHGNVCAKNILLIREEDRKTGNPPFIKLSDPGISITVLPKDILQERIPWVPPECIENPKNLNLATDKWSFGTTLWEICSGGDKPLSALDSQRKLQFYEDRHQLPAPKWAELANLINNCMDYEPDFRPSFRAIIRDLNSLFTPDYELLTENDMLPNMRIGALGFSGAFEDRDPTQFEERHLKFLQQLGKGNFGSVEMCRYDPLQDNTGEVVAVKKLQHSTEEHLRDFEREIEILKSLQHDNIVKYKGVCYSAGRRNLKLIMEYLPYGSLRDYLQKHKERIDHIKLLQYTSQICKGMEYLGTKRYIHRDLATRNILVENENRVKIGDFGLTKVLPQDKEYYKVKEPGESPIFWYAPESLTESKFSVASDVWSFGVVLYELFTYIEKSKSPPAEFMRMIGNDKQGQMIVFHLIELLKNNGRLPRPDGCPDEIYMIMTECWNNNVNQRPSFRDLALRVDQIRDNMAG

half-life [1]	half-life [2]	half-life [3]	CLint scaled [4]	Cmax [5]	half-life [6]	bioavailability [7]	CLint scaled [8]	CLint scaled [9]	Cmax [10]	CLint scaled [11]	AUClast [12]	clearance [13]	AUClast [14]	IC50 [15]	IC50 [16]	IC50 (Aurora kinase B)	IC50 [17]	Structure (SMILES)
79.2 min	89.4 min	156 min	16.2 mL/min/kg	337 ng/mL	153 min	26.6%	11.2 mL/min/kg	12.5 mL/min/kg	169 ng/mL	7.2 mL/min/kg	497 ng·h/mL	32.5 mL/min/kg	661 ng·h/mL					CC(=O)N1CCN(c2ccc(Nc3ncc(Cl)c(Nc4ccccc4-c4ncn(C(C)C)n4)n3)cc2)CC1
		1.82 min	1090 mL/min/kg		2.3 min		953 mL/min/kg	52.5 mL/min/kg		20.3 mL/min/kg								CC(=O)N1CCc2ccc(Nc3ncc(Cl)c(Nc4ccccc4S(=O)(=O)N(C)C)n3)cc2C1
		2.4 min	1040 mL/min/kg		2.4 min		720 mL/min/kg	52.4 mL/min/kg		20.1 mL/min/kg				0.014 µM				CN1CCc2ccc(Nc3ncc(Cl)c(Nc4ccccc4S(=O)(=O)N(C)C)n3)cc2C1
														0.011 µM	0.5 µM	0.004 µM	0.13 µM	Cc1nc(-c2ccccc2Nc2nc(Nc3ccc(CN4CCN(C)CC4)cc3)ncc2Cl)n[nH]1
		4.4 min	339 mL/min/kg		7.3 min		393 mL/min/kg	47.5 mL/min/kg		19.6 mL/min/kg								CN1CC2CN(C(=O)c3ccc(Nc4ncc(Cl)c(Nc5ccccc5S(=O)(=O)N(C)C)n4)cc3)CC2C1 (stereo not drawn)
		36.2 min	389 mL/min/kg		6.4 min		48 mL/min/kg	48.3 mL/min/kg		14.5 mL/min/kg								CN1CCC(Oc2ccc(Nc3ncc(Cl)c(Nc4ccccc4-c4nnn(C)n4)n3)cc2)CC1
176 min	106 min	2.7 min	582 mL/min/kg	89.8 ng/mL	4.3 min	21.5%	646 mL/min/kg	50.4 mL/min/kg	46.8 ng/mL	20.1 mL/min/kg	187 ng·h/mL	82.8 mL/min/kg	158 ng·h/mL					CN1CCN(Cc2ccc(Nc3ncc(Cl)c(Nc4ccccc4S(=O)(=O)N(C)C)n3)cc2)CC1 [DUBERMATINIB]

Structure (SMILES)	half-life [1]	half-life [2]	half-life [3]	CLint scaled [4]	Cmax [5]	half-life [6]	bioavailability [7]	CLint scaled [8]	CLint scaled [9]	Cmax [10]	CLint scaled [11]	AUClast [12]	clearance [13]	AUClast [14]	IC50 [15]	IC50 [16]	IC50 (Aurora kinase B)	IC50 [17]
CN1CCC(N(C)c2ccc(Nc3ncc(Cl)c(Nc4ccccc4-c4ncn(C)n4)n3)cc2)CC1			74.2 min	162 mL/min/kg		15.4 min		23.4 mL/min/kg	41.2 mL/min/kg		11 mL/min/kg							
